Consider 95 molecules from ChEMBL document CHEMBL4513216, “Probing the Open Global Health Chemical Diversity Library for Multistage-Active Starting Points for Next-Generation Antimalarials” (ACS Infect Dis, 2020).

This data set in a line: Toxicity liver stage against HepG2, at 10uM. To be noted: human, HepG2-A16-CD81EGFP cells; read-out: INHIBITION
The format is cell-based. On the set-up: test concentration 10 uM, cell line HepG2-A16-CD81EGFP. In short, it runs like this: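 Uninfected HepG2-A16-CD81EGFP cells, 3 × 10^3 per well, 1536-well, plated on prespotted compound at 10 μM final, parasite-free screening media added to match infected plates; puromycin 10 μM positive, DMSO 0.5% negative; run in parallel with 48 h PbLuc assay at 37 °C, 5% CO2; viability by CellTiter-Glo luminescence, normalized to controls.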
Regarding `CCC1(CC)Cc2ccccc2-c2nc(CN(C)C)nc(O)c21`, the cytotoxicity at 10 µM was -8.95%. Under `CCOC(=O)C1CC2(CCCCC2)N2CCC(=O)N12` (stereo not given) stands 2.63%; under `C[C@@H](CO)NC(=O)c1ccc2nc(NS(C)(=O)=O)sc2c1`, 6.84%. As to `CCOCC(=O)NCC(Cc1cccc(F)c1)N1CCCCC1=O` (stereo not given), the cytotoxicity at 10 µM is -1.89%.

Consider `CNC(=O)CN1CCC(c2nn(C)c(=O)n2-c2ccccc2)CC1`, for which the cytotoxicity at 10 µM was -14%. With `COC(=O)c1sccc1S(=O)(=O)N1CCC(Oc2cnccn2)CC1` the figure was 9.32%. Consider `COC[C@@H]1CCC[C@]12CN(S(=O)(=O)c1cccs1)CCO2`, for which the cytotoxicity at 10 µM was -5.73%. Under `O=C(Cc1ccccc1)N1CC[C@@H]2CNS(=O)(=O)[C@@H]2CC1` stands -9.88%; under `Cn1cccc1C(=O)N1CC[C@H]2[C@@H]1CCC(=O)N2CC1CC1`, -11.1%; under `NC(=O)c1ccc2c(c1)nc1n2CCN(Cc2cccnc2)C1`, 10.3%. On to `O=C(O)c1ccc2ccc(N3CCN(CC4CC4)CC3)n2c1`, for which the cytotoxicity at 10 µM worked out at 7.25%. With `CC(C)Cn1nc(-c2ccc(C(=O)O)cc2)cc1-c1ccc(F)cc1` the figure was 8.88%; with `COc1ccc(S(=O)(=O)N2CCC[C@@H]3CN(C(=O)C4CC4)C[C@@H]32)cc1`, 14.7%; with `OC1(Cn2ccc3ncccc32)CCN(Cc2cc(F)cc(F)c2)CC1`, -5.41%.

As for `COCC(=O)N1CCC(c2cccc(Cc3ccc(F)cc3)n2)CC1`, the cytotoxicity at 10 µM stood at 10.3%. Under `COc1ccccc1Cc1nnc(SCCS(C)(=O)=O)o1` stands 5.89%. With `CCC(=O)c1cccc(S(=O)(=O)NC(C)C#N)c1` (stereo not given) the figure was 3.73%.

In the case of `COc1cccc2c1CCCCN2C(=O)c1oc(C)nc1C`, the cytotoxicity at 10 µM was determined as 3.3%.

Regarding `c1cnnc(N2CCCC(NCc3cccc4c3OCO4)C2)c1` (stereo not given), the cytotoxicity at 10 µM is 2.97%. Under `CS(=O)(=O)Cc1noc(CN(Cc2ccco2)c2ccccc2)n1` stands -8.3%. Regarding `CNS(=O)(=O)c1ccc(CNC(=O)C2CCCO2)cc1` (stereo not given), the cytotoxicity at 10 µM worked out at 2.45%. Take `Cc1cc(CNCC2(O)CCOCC2)ccc1Br`: the cytotoxicity at 10 µM was -0.378%.

In the case of `Cn1cc(C2CN(C(=O)Cc3coc(-c4ccccc4)n3)CCO2)cn1` (stereo not given), the cytotoxicity at 10 µM was -12.4%. With `O=C(c1cccnc1O)N1CCN(Cc2ccccc2F)CC1` the figure was 5.57%; with `CC(C#N)CSc1ccccc1NCC(=O)NC1CCCCC1` (stereo not given), 9.37%. With `O=C(Nc1cccc(CN2CCOC2=O)c1)N1CCCC1` the figure was -3.54%. With `CCCC1CCCN(C(=O)Nc2ccc(F)c(C(N)=O)c2)CC1` (stereo not given) the figure was -2.27%; with `CSCCC(=O)N1CCCC1c1nnc2n1CCCCC2` (stereo not given), -5.79%; with `CCc1nnc2n1CCN(C(=O)c1cnn(C)c1C1CC1)C2`, -6.93%. For the molecule `CC(C)S(=O)(=O)CC(=O)N(Cc1ccsc1)c1ccccc1`, the cytotoxicity at 10 µM was -5.24%. With `CN1CCN(CCCN(C)S(=O)(=O)CC2CCCCC2)CC1` the figure was -10.1%; with `CC(Cn1cccn1)C(=O)N1CCC(Nc2cccnn2)CC1` (stereo not given), -9.28%; with `O=C(CN1CCN(CCO)CC1)NCc1ccc(Cl)s1`, 9.3%.

As for `Cc1ccc(CNC(=O)CN(C)CC2CCN(CCO)CC2)s1`, the cytotoxicity at 10 µM came to 9.83%. With `COCCOC1CCN(C(=O)NCc2cc(C)oc2C)CC1` the figure was -4.23%; with `Cc1c(C(=O)NS(=O)(=O)c2ccsc2)cnn1CC(C)C`, 11.6%. With `O=C(CC1CC1)N[C@@H]1CN(C(=O)c2cccs2)C[C@@H]2CCCO[C@@H]21` the figure was -113%; with `CC(C)N1C(=O)C[C@H]2[C@@H]1CCN2C(=O)c1ccco1`, -99%. Under `CCS(=O)(=O)NCC1Cn2nnc(-c3ccccc3)c2CO1` (stereo not given) stands -75.4%; under `Cc1ccc2c(n1)N(CCN(C)C)CCN(C(=O)c1ccco1)C2`, -65.8%. Take `CCOCC1CN(C(=O)Cc2ccccn2)Cc2cnn(CC)c21` (stereo not given): the cytotoxicity at 10 µM was -68.9%. With `O=C1CCc2cc(NC(=O)N3CCCN(Cc4cccs4)CC3)ccc21` the figure was -11.1%. `CN1CCC(N2CCC(CN(Cc3ccncc3)C3CCC3)CC2)CC1`: the cytotoxicity at 10 µM is -7.19%. Under `Cc1nc2cc(CNC(=O)C3CC(=O)N(C4CCCC4)C3)ccc2n1C` (stereo not given) stands -2.37%.

Turning to `CCCc1nnc(NC(C)c2ccc3c(c2)OCCO3)o1` (stereo not given), the cytotoxicity at 10 µM is 0.965%. With `COc1cccc2c1OCC(NCc1cnn(-c3ccccc3F)c1)C2` (stereo not given) the figure was 1.68%. With `Cc1ccc(N2CCN(C3CCc4ccccc4C3)CC2)nn1` (stereo not given) the figure was -0.75%. As to `CC(C)NS(=O)(=O)c1cc(C(=O)O)cc(-c2ccccc2C#N)c1`, the cytotoxicity at 10 µM is -3.73%.

Take `Cc1ccccc1C(C(=O)N(C)CCc1cn[nH]c1)N(C)C` (stereo not given): the cytotoxicity at 10 µM was -5.86%. With `CCSc1ccc(C(=O)N2CC[C@](O)(CC)[C@H](O)C2)s1` the figure was -7.17%; with `CN(C)c1nc2c(c(=O)[nH]1)Cc1ccccc1OC2`, -104%. For `CCOc1ccc2[nH]c(=O)c(CN(C)CCc3cn[nH]c3)cc2c1`, the cytotoxicity at 10 µM was 25.9%. With `Cc1ccccc1SC1CCN(C(=O)CCCS(N)(=O)=O)CC1` the figure was -7.76%; with `CCCN1CCN(C(=O)c2cc[nH]n2)[C@H]2CS(=O)(=O)C[C@H]21`, 2.29%. With `Cn1cc(C2=CCN(CCCOc3ccc(C(N)=O)cc3)CC2)cn1` the figure was 6.39%. With `CC(C)c1cc(N2CCC(N(C)C)C2)n2nccc2n1` (stereo not given) the figure was -0.869%; with `Cn1c(=O)oc2ccc(NC(=O)N3CCOCC3)cc21`, -5.09%; with `CC(C)(C)c1cn(C2CCN(C(=O)c3cncnc3)CC2)nn1`, 13%. Regarding `CCCC(=O)NCC1CCCN(Cc2cc(C)c(C)o2)C1` (stereo not given), the cytotoxicity at 10 µM stood at 8.82%. With `Cc1nc[nH]c1CNC1CC(=O)N(CCc2cccc(Cl)c2)C1` (stereo not given), the cytotoxicity at 10 µM was -135%.

For the molecule `COc1cccc(-c2cccc(N3CCC(N[C@@H]4CCOC4)CC3)c2)c1`, the cytotoxicity at 10 µM was -12.7%.

For `CN1CCCC1CCn1ccnc1-c1nc2ccccc2[nH]1` (stereo not given), the cytotoxicity at 10 µM is 5.47%.

Take `COc1cccc(-c2n[nH]c3c2CN(C(=O)c2cccc(=O)[nH]2)CC3)c1`: the cytotoxicity at 10 µM was -5.66%. On to `Cc1ncc(CN2CCC(n3cc(-c4ccc(F)cc4)nn3)CC2)cn1`, for which the cytotoxicity at 10 µM is 5.48%.

On to `Cc1cc(-c2n[nH]c3c2CN(S(=O)(=O)c2ccsc2)CC3)c(C)o1`, for which the cytotoxicity at 10 µM is -15.8%.

As to `CCCN(CCOC)c1nc(C)nc2sccc12`, the cytotoxicity at 10 µM is -134%. With `CC(C)c1nc(C2CCCN2Cc2ccncc2Cl)no1` (stereo not given) the figure was -2.83%. Under `COc1cccc2cc(CNC(=O)N3CCC(N4CCCC4)C3)oc12` (stereo not given) stands -2.69%; under `CN(C(=O)Cc1cccs1)C1CCN(c2ccccn2)CC1`, -3.54%; under `CC(Oc1ccccc1)C(=O)N1CCCN(Cc2nccn2C)CC1` (stereo not given), 0.471%. With `Cn1ncc2c(=O)[nH]c(CN(Cc3ccco3)C3CCCC3)nc21` the figure was 20.8%; with `CC(C)N(C)S(=O)(=O)N(C)Cc1ccc2c(c1)OCO2`, -0.0868%. Take `Cc1cc(CN(C)C2CCCN(Cc3noc(C4CC4)n3)C2)no1` (stereo not given): the cytotoxicity at 10 µM was -10.8%. With `CCc1c(C(=O)N2CCN(CC(N)=O)CC2)cnn1C(C)(C)C` the figure was -1.77%; with `Cn1cnc2c1CCN(Cc1nc(COc3ccc(F)cc3)no1)C2`, -7.22%. With `COc1ccc(-c2noc(CNC(C)Cn3cccn3)n2)c(OC)c1` (stereo not given) the figure was -0.144%. With `O=C(c1ccc[nH]1)N1CCCC(c2cc(C(F)(F)F)[nH]n2)C1` (stereo not given) the figure was 2.04%; with `Cc1csc(CNC(=O)N(C)Cc2cnn(C)c2)n1`, -1.57%; with `Cc1nc(C)n(CC2CN(CCOc3ccccc3F)CCO2)n1` (stereo not given), -1.44%.

With `CC(C)C(NC(=O)Cn1ccc(=O)n(C)c1=O)c1ccc(F)cc1` (stereo not given), the cytotoxicity at 10 µM was -9.9%. With `Clc1ccc(OCCCN2CCN(c3cnccn3)CC2)cc1` the figure was -8.11%; with `CCc1nc(CN2CCCN(C(=O)COCC3CC3)CC2)cs1`, -5.2%. Under `Cc1noc([C@@H]2C[C@H]3OCC[C@H]3N(Cc3sccc3C)C2)n1` stands -69.1%. Under `CCS(=O)(=O)NC[C@]12COC[C@H]1CN(Cc1ccsc1)C2` stands 6.37%. For the molecule `CCOc1ncnc2c1CCN(C(=O)c1ccncc1F)CC2`, the cytotoxicity at 10 µM is -76.6%. As for `Cc1ccc(N2CCC3(CCCN3Cc3ccn(C)n3)CC2)nn1`, the cytotoxicity at 10 µM was found to be 11.6%. Under `CNC(=O)COC1COC2(CCN(c3ccc(C)nn3)CC2)C1` (stereo not given) stands -0.419%; under `Cc1cncc(C(=O)N2CC[C@@]3(C[C@H](NS(C)(=O)=O)CCO3)C2)c1`, -73.6%. Under `COCCN1CCC2(CC1)CC(NCc1cncn1C)c1ccccc12` (stereo not given) stands -8.13%.

Consider `c1ccc(OCC2C[C@@H]3[C@@H](C2)OCCN3Cc2ccoc2)nc1` (stereo not given in full), for which the cytotoxicity at 10 µM is -0.514%. Under `CN1CCN(C2COC3(CCN(Cc4ccsc4)CC3)C2)CC1` (stereo not given) stands -77.1%. With `c1coc(CN2CC[C@H]3O[C@@H](COCC4CC4)CC[C@H]32)c1` the figure was -137%. For the molecule `Cc1ccc(CN2CCc3onc(C(=O)NCCN(C)C)c3C2)o1`, the cytotoxicity at 10 µM was determined as 5.9%. With `CCS(=O)(=O)NC[C@]12COC[C@H]1CN(Cc1ccncc1)C2` the figure was 6.01%; with `Cc1c(C2N3CC4(C(C)C)CN2CC(C(C)C)(C3)C4=O)[nH]c(=O)[nH]c1=O` (stereo not given), 8.71%.
